# Columns and labels:
# [1] = Growth inhibition of human OVACR5 cells; format: functional
# [2] = Growth inhibition of human HL60(TB) cells; format: functional, HL-60(TB); details: HL-60
# [3] = test system: DMS-273; assay: Growth inhibition of human DMS273 cells; format: functional
# [4] = test system: SK-MEL-5; assay: Growth inhibition of human SK-MEL-5 cells; format: functional
# How it was run: (§1)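 Tested at the NCI in its human disease-oriented in vitro screen of 60 tumour cell lines, following the Monks et al. methods. Activity is expressed as GI50, given as log molar values.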
# [5] = test system: ACHN; assay: Growth inhibition of human ACHN cells; format: functional
# [6] = test system: Malme-3M; assay: Growth inhibition of human MALME-3M cells; format: functional
# [7] = Growth inhibition of human DMS144 cells; format: functional
# [8] = test system: CAKI-1; assay: Growth inhibition of human CAKI1 cells; format: functional
# [9] = test system: MOLT-4; assay: Growth inhibition of human MOLT4 cells; format: functional
# [10] = test system: NCI-H522; assay: Growth inhibition of human NCI-H522 cells; format: functional
# [11] = test system: HT-29; assay: Growth inhibition of human HT29 cells; format: functional
# [12] = test system: 786-0; assay: Growth inhibition of human 786-0 cells; format: functional
# [13] = test system: COLO 205; assay: Growth inhibition of human COLO205 cells; format: functional
# [14] = test system: SN12C; assay: Growth inhibition of human SN12C cells; format: functional; how it was run: as §1
# [15] = test system: K562; assay: Growth inhibition of human K562 cells; format: functional
# [16] = test system: SR; assay: Growth inhibition of human SR cells; format: functional; how it was run: as §1
# [17] = test system: SW-620; assay: Growth inhibition of human SW620 cells; format: functional; how it was run: as §1
# [18] = test system: HOP-92; assay: Growth inhibition of human HOP92 cells; format: functional
# [19] = test system: SNB-19; assay: Growth inhibition of human SNB19 cells; format: functional; how it was run: as §1
# [20] = test system: SK-OV-3; assay: Growth inhibition of human SK-OV-3 cells; format: functional; how it was run: as §1
# [21] = test system: NCI-H226; assay: Growth inhibition of human NCI-H226 cells; format: functional
# [22] = test system: NCI-H322M; assay: Growth inhibition of human NCI-H322M cells; format: functional
# [23] = test system: U-251; assay: Growth inhibition of human U251 cells; format: functional; how it was run: as §1
# [24] = test system: HOP-62; assay: Growth inhibition of human HOP62 cells; format: functional
# [25] = test system: SNB-75; assay: Growth inhibition of human SNB75 cells; format: functional; how it was run: as §1
# [26] = Growth inhibition of human LXFL529 cells; format: functional; details: LXFL 529
# [27] = test system: SF-295; assay: Growth inhibition of human SF295 cells; format: functional; how it was run: as §1
# [28] = Growth inhibition of human OVACR8 cells; format: functional
# [29] = test system: SF-268; assay: Growth inhibition of human SF268 cells; format: functional; how it was run: as §1
# [30] = test system: M14; assay: Growth inhibition of human M14 cells; format: functional
# [31] = Growth inhibition of human […] cells; format: functional
# [32] = Growth inhibition of human OVACR4 cells; format: functional
# [33] = test system: UACC-257; assay: Growth inhibition of human UACC257 cells; format: functional; how it was run: as §1
# [34] = test system: IGROV-1; assay: Growth inhibition of human IGROV1 cells; format: functional
# [35] = test system: HCT-15; assay: Growth inhibition of human HCT15 cells; format: functional
# [36] = test system: KB; assay: Growth inhibition of human KB cells; format: functional; details: read-out: ED50 (the source's name)
# How it was run: (§2)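 In-house cytotoxicity assay following an NCI protocol, run on a panel of human tumour lines: KB nasopharyngeal epidermoid carcinoma and HCT-8 ileocecal adenocarcinoma. Potency is reported as ED50 in µg/mL.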
# [37] = test system: UACC-62; assay: Growth inhibition of human UACC62 cells; format: functional; how it was run: as §1
# [38] = test system: KM-20L2; assay: Growth inhibition of human KM20L2 cells; format: functional
# [39] = Growth inhibition of human RPMI8266 cells; format: functional
# [40] = test system: A549; assay: Growth inhibition of human A549 cells; format: functional
# [41] = test system: EKVX; assay: Growth inhibition of human EKVX cells; format: functional
# [42] = test system: SK-MEL-28; assay: Growth inhibition of human SK-MEL-28 cells; format: functional; how it was run: as §1
# [43] = test system: KM12; assay: Growth inhibition of human KM12 cells; format: functional
# [44] = test system: HCC 2998; assay: Growth inhibition of human HCC2998 cells; format: functional
# [45] = test system: UO-31; assay: Growth inhibition of human UO31 cells; format: functional; how it was run: as §1
# [46] = test system: DLD-1; assay: Growth inhibition of human DLD1 cells; format: functional
# [47] = test system: SF-539; assay: Growth inhibition of human SF539 cells; format: functional; how it was run: as §1
# [48] = test system: HCT-116; assay: Growth inhibition of human HCT116 cells; format: functional
# [49] = test system: RXF 393; assay: Growth inhibition of human […] cells; format: functional
# [50] = test system: HOP-18; assay: Growth inhibition of human HOP18 cells; format: functional
# [51] = test system: TK-10; assay: Growth inhibition of human TK10 cells; format: functional; how it was run: as §1
# [52] = test system: XF498; assay: Growth inhibition of human XF498 cells; format: functional; how it was run: as §1
# [53] = test system: SK-MEL-2; assay: Growth inhibition of human SK-MEL-2 cells; format: functional; how it was run: as §1
# [54] = test system: HCT-8; assay: Growth inhibition of human HCT8 cells; format: functional; details: read-out: ED50 (the source's name); how it was run: as §2
# [55] = test system: NCI-H460; assay: Growth inhibition of human NCI-H460 cells; format: functional
# [56] = test system: CCRF-CEM; assay: Growth inhibition of human CCRF-CEM cells; format: functional
# [57] = test system: A498; assay: Growth inhibition of human A498 cells; format: functional
# [58] = test system: PC-3; assay: Growth inhibition of human PC3 cells; format: functional
# [59] = test system: MDA-MB-435; assay: Growth inhibition of human MDA-MB-435 cells; format: functional
# [60] = test system: BT-549; assay: Growth inhibition of human BT549 cells; format: functional
# [61] = test system: T47D; assay: Growth inhibition of human T47D cells; format: functional; how it was run: as §1
# [62] = Growth inhibition of human MCF7/ADR-RES cells; format: functional; details: NCI/ADR-RES
# [63] = test system: Hs-578T; assay: Growth inhibition of human HS578T cells; format: functional
# [64] = test system: LOX IMVI; assay: Growth inhibition of human LOX IMVI cells; format: functional
# [65] = test system: MCF7; assay: Growth inhibition of human MCF7 cells; format: functional
# [66] = test system: M19-MEL; assay: Growth inhibition of human M19-MEL cells; format: functional
# [67] = test system: NCI-H23; assay: Growth inhibition of human NCI-H23 cells; format: functional
# [68] = test system: DU-145; assay: Growth inhibition of human DU145 cells; format: functional
# [69] = test system: MDA-MB-231; assay: Growth inhibition of human MDA-MB-231 cells; format: functional
# [70] = test system: MDA-N; assay: Growth inhibition of human MDA-N cells; format: functional
# [71] = read-out: ED50 (the source's name)
smiles,measurement,setting,value
CC1=CC(=O)c2[nH]c3ccccc3c2C1=O [MURRAYAQUINONE A],GI50,[1],5.37 µM
same,GI50,[2],4.07 µM
same,GI50,[3],4.27 µM
same,GI50,[4],4.27 µM
same,EC50,[4]; [71],2.58 µg/mL
same,GI50,[5],4.17 µM
same,GI50,[6],4.9 µM
same,GI50,[7],4.27 µM
same,GI50,[8],14.5 µM
same,GI50,[9],5.37 µM
same,GI50,[10],3.8 µM
same,GI50,[11],17.8 µM
same,GI50,[12],4.27 µM
same,GI50,[13],4.07 µM
same,EC50,[13]; [71],3.85 µg/mL
same,GI50,[14],4.57 µM
same,GI50,[15],5.62 µM
same,GI50,[16],5.75 µM
same,GI50,[17],3.98 µM
same,GI50,[18],3.98 µM
same,GI50,[19],25.1 µM
same,GI50,[20],20.9 µM
same,GI50,[21],6.61 µM
same,GI50,[22],25.1 µM
same,GI50,[23],15.5 µM
same,GI50,[24],25.1 µM
same,GI50,[25],4.37 µM
same,GI50,[26],4.27 µM
same,GI50,[27],4.37 µM
same,GI50,[28],3.98 µM
same,GI50,[29],4.37 µM
same,GI50,[30],4.17 µM
same,GI50,[31],4.57 µM
same,GI50,[32],4.17 µM
same,GI50,[33],4.57 µM
same,GI50,[34],6.61 µM
same,GI50,[35],4.17 µM
same,EC50,[36],5.18 µg/mL
same,GI50,[37],4.17 µM
same,GI50,[38],25.1 µM
same,GI50,[39],5.89 µM
same,GI50,[40],25.1 µM
same,GI50,[41],4.07 µM
same,GI50,[42],4.47 µM
same,GI50,[43],4.37 µM
same,GI50,[44],7.08 µM
same,GI50,[45],3.98 µM
same,GI50,[46],5.01 µM
same,GI50,[47],4.27 µM
same,GI50,[48],4.47 µM
same,GI50,[49],3.47 µM
same,GI50,[50],3.39 µM
same,GI50,[51],5.01 µM
same,GI50,[52],4.37 µM
same,GI50,[53],5.37 µM
same,EC50,[54],5.5 µg/mL
same,GI50,[55],8.13 µM
same,GI50,[56],3.31 µM
COc1cc(C(=O)O)cc2c1[nH]c1ccccc12 [MUKOEIC ACID],GI50,[57],25.1 µM
same,GI50,[58],25.1 µM
same,GI50,[1],25.1 µM
same,GI50,[59],25.1 µM
same,GI50,[2],25.1 µM
same,GI50,[60],25.1 µM
same,GI50,[3],25.1 µM
same,GI50,[4],25.1 µM
same,GI50,[61],25.1 µM
same,GI50,[5],25.1 µM
same,GI50,[6],25.1 µM
same,GI50,[7],25.1 µM
same,GI50,[62],25.1 µM
same,GI50,[8],25.1 µM
same,GI50,[9],25.1 µM
same,GI50,[10],25.1 µM
same,GI50,[11],25.1 µM
same,GI50,[12],25.1 µM
same,GI50,[13],25.1 µM
same,GI50,[14],25.1 µM
same,GI50,[63],25.1 µM
same,GI50,[15],25.1 µM
same,GI50,[16],25.1 µM
same,GI50,[64],25.1 µM
same,GI50,[65],25.1 µM
same,GI50,[17],25.1 µM
same,GI50,[18],25.1 µM
same,GI50,[19],25.1 µM
same,GI50,[20],25.1 µM
same,GI50,[21],25.1 µM
same,GI50,[22],25.1 µM
same,GI50,[23],25.1 µM
same,GI50,[24],25.1 µM
same,GI50,[25],25.1 µM
same,GI50,[26],25.1 µM
same,GI50,[27],25.1 µM
same,GI50,[66],25.1 µM
same,GI50,[28],25.1 µM
same,GI50,[29],25.1 µM
same,GI50,[30],25.1 µM
same,GI50,[67],25.1 µM
same,GI50,[31],25.1 µM
same,GI50,[32],25.1 µM
same,GI50,[33],25.1 µM
same,GI50,[34],25.1 µM
same,GI50,[35],25.1 µM
same,GI50,[37],25.1 µM
same,GI50,[38],25.1 µM
same,GI50,[39],25.1 µM
same,GI50,[68],25.1 µM
same,GI50,[40],25.1 µM
same,GI50,[41],25.1 µM
same,GI50,[42],25.1 µM
same,GI50,[43],25.1 µM
same,GI50,[44],25.1 µM
same,GI50,[45],25.1 µM
same,GI50,[46],25.1 µM
same,GI50,[69],25.1 µM
same,GI50,[47],25.1 µM
same,GI50,[48],25.1 µM
same,GI50,[49],25.1 µM
same,GI50,[50],25.1 µM
same,GI50,[51],25.1 µM
same,GI50,[70],25.1 µM
same,GI50,[53],25.1 µM
same,GI50,[55],25.1 µM
same,GI50,[56],25.1 µM

# Source: ChEMBL document CHEMBL1142636 (2000)
